Test [1] can be described thus: Displacement of fluorescent tracer 3'-chloro-N-(2-(3-(3',6'-dihydroxy-3-oxo-3H-spiro[isobenzofuran-1,9'-xanthen]-5-yl)thioureido)ethyl)-4'-(alpha-D-mannopyranosyloxy)biphenyl-4-carboxamide from Escherichia coli F18 FimH […] expressed in Escherichia coli HM125 assessed as dissociation constant incubated for 24 hrs by competitive binding based fluorescence polarization assay. In a few lines: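 Competitive FP: 50 nM FimH lectin domain and 50 nM mannoside-fluorescein tracer; ligand serially diluted from 500 μM final in 20 mM HEPES pH 7.4, 150 mM NaCl, 50 μg/mL BSA, 5% DMSO (10% for poorly soluble ligands). Read after 24 h equilibration, Ex 485/Em 535 nm. KD from analytical competitive binding model fit.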

Test [2] deals with Type 1 fimbrin D-mannose specific adhesin (Escherichia coli K-12, UniProt P08191). The test can be described thus: Displacement of fluorescent tracer 3'-chloro-N-(2-(3-(3',6'-dihydroxy-3-oxo-3H-spiro[isobenzofuran-1,9'-xanthen]-5-yl)thioureido)ethyl)-4'-(alpha-D-mannopyranosyloxy)biphenyl-4-carboxamide from Escherichia coli F18 full-length FimH expressed in Escherichia coli HM125 assessed as dissociation constant incubated for 24 hrs by competitive binding based fluorescence polarization assay. The essentials: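 Competitive FP with full-length FimH at 300 nM and tracer at 500 nM; ligand serially diluted from 5 mM final, or 50 μM for some mannosides, in 20 mM HEPES pH 7.4, 150 mM NaCl, 50 μg/mL BSA, 5% DMSO (10% for poorly soluble ligands, top 500 μM). Read after 24 h, Ex 485/Em 535 nm. KD from competitive binding model fit.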
Sequence of Type 1 fimbrin D-mannose specific adhesin (P08191 whole entry): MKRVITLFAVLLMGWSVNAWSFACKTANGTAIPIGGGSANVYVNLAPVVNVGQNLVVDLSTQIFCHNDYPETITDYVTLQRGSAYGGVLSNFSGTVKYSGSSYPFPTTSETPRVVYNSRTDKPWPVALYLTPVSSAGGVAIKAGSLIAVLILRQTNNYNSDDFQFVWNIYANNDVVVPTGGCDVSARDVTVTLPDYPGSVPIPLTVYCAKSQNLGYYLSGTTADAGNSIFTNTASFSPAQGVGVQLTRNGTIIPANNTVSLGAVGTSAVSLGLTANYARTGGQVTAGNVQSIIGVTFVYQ

For the next test, the system named is Escherichia coli. The test is described as follows: Ratio of kd for displacement of fluorescent tracer 3'-chloro-N-(2-(3-(3',6'-dihydroxy-3-oxo-3H-spiro[isobenzofuran-1,9'-xanthen]-5-yl)thioureido)ethyl)-4'-(alpha-D-mannopyranosyloxy)biphenyl-4-carboxamide from Escherichia coli F18 full-length FimH expressed in Escherichia coli HM125 to kd for displacement of fluorescent tracer 3'-chloro-N-(2-(3-(3',6'-dihydroxy-3-oxo-3H-spiro[isobenzofuran-1,9'-xanthen]-5-yl)thioureido)ethyl)-4'-(alpha-D-mannopyranosyloxy)biphenyl-4-carboxamide from Escherichia coli F18 FimH lectin domain expressed in Escherichia coli HM125. The essentials:
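Ratio of FP-derived KD for full-length FimH (300 nM protein, 500 nM tracer, ligand from 5 mM) over KD for lectin domain (50 nM each, ligand from 500 μM). Both in HEPES/NaCl/BSA buffer pH 7.4 with DMSO, 24 h equilibration, Ex 485/Em 535 nm, competitive binding model fit.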

A short description of test [3]: Binding affinity to Escherichia coli F18 FimH lectin domain expressed in Escherichia coli HM125 assessed as dissociation constant by isothermal titration calorimetry. In a few lines:
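ITC at 25 °C; protein dialyzed against 20 mM HEPES, 150 mM NaCl, pH 7.4, ligand dissolved in dialysate, 5% or 10% DMSO. Baselines corrected and peaks integrated, then global nonlinear regression fitting with confidence intervals.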
On the technique in general: In ITC the heat of successive injections is recorded.

The term Kd denotes the constant that tells how readily two partners part at equilibrium. Take `CCCCCCCO[C@@H]1C[C@@H](O)[C@@H](O)[C@H](O)[C@@H](CO)O1`: the dissociation constant (Kd) result in test [1] and in test [2] was “Not Active” throughout.
For `CCCCCCCO[C@H]1CO[C@H](CO)[C@@H](O)[C@H](O)[C@@H]1O`, the Kd in test [1] (read-out: Kd) stood at 1940 nM; in test [2] (read-out: Kd), 31800 nM. Besides, the Ratio in the test with Escherichia coli is 16.4.
Take `CCCCCCCO[C@H]1O[C@H](CO)[C@@H](O)[C@H](O)[C@@H]1O`: the results for the equilibrium dissociation constant (Kd) in test [1] (read-out: Kd) and in test [2] (read-out: Kd) were 28.3 nM and 3600 nM, respectively.
For `N#Cc1ccc(-c2ccc(CO[C@H]3CO[C@H](CO)[C@@H](O)[C@H](O)[C@@H]3O)cc2)cc1`, the Kd was 1440 nM in test [1] (read-out: Kd) and 63100 nM in test [2] (read-out: Kd). In addition, in the test with Escherichia coli, the Ratio was 43.8.
With `NC(=O)c1ccc(-c2ccc(O[C@H]3O[C@H](CO)[C@@H](O)[C@H](O)[C@@H]3O)c(Cl)c2)cc1`, the Kd in test [1] (read-out: Kd) amounted to 0.3 nM; in test [2] (read-out: Kd) it was 86 nM.
`NC(=O)c1ccc(-c2ccc(O[C@H]3O[C@H](CO)[C@@H](O)[C@H](O)[C@@H]3O)cc2)cc1`: the Kd in test [2] (read-out: Kd) was 240 nM.
Turning to `OC[C@H]1OC[C@H](OCCCc2ccccc2)[C@@H](O)[C@@H](O)[C@@H]1O`, the figures for the Kd in test [1] (read-out: Kd) and in test [2] (read-out: Kd) were 7050 nM and 125000 nM, respectively. Also, the Ratio with Escherichia coli was found to be 17.8.
As to `OC[C@H]1OC[C@H](Oc2ccc(-c3ccccc3)cc2Cl)[C@@H](O)[C@@H](O)[C@@H]1O`, the Kd was found to be 60 nM in test [1] (read-out: Kd) and 6110 nM in test [2] (read-out: Kd).
For `N#Cc1cccc(-c2ccc(CO[C@H]3CO[C@H](CO)[C@@H](O)[C@H](O)[C@@H]3O)c(Cl)c2)c1`, the Kd was 1440 nM in test [1] (read-out: Kd) and 35500 nM in test [2] (read-out: Kd). Also, in the test with Escherichia coli, the Ratio is 24.7.
On to `N#Cc1ccc(-c2ccc(O[C@H]3O[C@H](CO)[C@@H](O)[C@H](O)[C@@H]3O)c(Cl)c2)cc1`, for which the Kd in test [1] (read-out: Kd) was determined as 0.5 nM; in test [2] (read-out: Kd), 84 nM.
As for `OC[C@H]1O[C@H](Oc2ccc(-c3ccccc3)cc2Cl)[C@@H](O)[C@@H](O)[C@@H]1O`, the Kd in test [1] (read-out: Kd) was 2.8 nM; in test [2] (read-out: Kd) it was 458 nM.
On to `N#Cc1ccc(-c2ccc(O[C@H]3CO[C@H](CO)[C@@H](O)[C@H](O)[C@@H]3O)cc2)cc1`, for which the Kd worked out at 838 nM in test [3], 260 nM in test [1] (read-out: Kd) and 42300 nM in test [2] (read-out: Kd).
`OC[C@H]1OC[C@H](OCc2ccc(-c3ccccc3)cc2)[C@@H](O)[C@@H](O)[C@@H]1O`: the Kd in test [1] (read-out: Kd) came to 5670 nM; in test [2] (read-out: Kd), 110000 nM. The Ratio with Escherichia coli was 19.3.
The corresponding values for `NC(=O)c1ccc(-c2ccc(CO[C@H]3CO[C@H](CO)[C@@H](O)[C@H](O)[C@@H]3O)c(Cl)c2)cc1` are 1580 nM, 59400 nM and 37.6.
Take `NC(=O)c1ccc(-c2ccc(CO[C@H]3CO[C@H](CO)[C@@H](O)[C@H](O)[C@@H]3O)cc2)cc1`: the Kd in test [1] (read-out: Kd) is 2720 nM; in test [2] (read-out: Kd), 116000 nM. Further, in the test on Escherichia coli, the Ratio was determined as 42.7.
Take `OC[C@H]1OC[C@H](OCc2ccccc2)[C@@H](O)[C@@H](O)[C@@H]1O`: the figures for the Kd in test [1] (read-out: Kd) and in test [2] (read-out: Kd) were 80100 nM and 417000 nM, respectively. For the same compound, the Ratio in the test with Escherichia coli came to 5.2.
Consider `NC(=O)c1ccc(-c2ccc(O[C@H]3CO[C@H](CO)[C@@H](O)[C@H](O)[C@@H]3O)c(Cl)c2)cc1`, for which the Kd in test [1] (read-out: Kd) turned out to be 120 nM; in test [2] (read-out: Kd) it was 7340 nM.
As for `N#Cc1ccc(-c2ccc(O[C@H]3CO[C@H](CO)[C@@H](O)[C@H](O)[C@@H]3O)c(Cl)c2)cc1`, the Kd worked out at 100 nM in test [1] (read-out: Kd) and 6990 nM in test [2] (read-out: Kd).
In the case of `OC[C@H]1O[C@H](Oc2ccc(-c3ccccc3)cc2)[C@@H](O)[C@@H](O)[C@@H]1O`, the Kd in test [1] (read-out: Kd) was 15.1 nM.
For `N#Cc1ccc(-c2ccc(CO[C@H]3CO[C@H](CO)[C@@H](O)[C@H](O)[C@@H]3O)c(Cl)c2)cc1`, the Kd came to 1300 nM in test [1] (read-out: Kd) and 37800 nM in test [2] (read-out: Kd). Moreover, in the test with Escherichia coli, the Ratio came to 29.1.
For the compound `N#Cc1ccc(-c2ccc(O[C@H]3O[C@H](CO)[C@@H](O)[C@H](O)[C@@H]3O)cc2)cc1`, in test [2] (read-out: Kd), the Kd came to 208 nM.

For the origin of these results see ChEMBL document CHEMBL5500326, “Does size matter? - Comparing pyranoses with septanoses as ligands of the bacterial lectin FimH” (Eur J Med Chem, 2024).
